Measured values taken from ChEMBL document CHEMBL4825663 (J Med Chem, 2021).
The source made the active and inactive calls. The rule behind the calls is not given here.

Experiments:
[1] = Drug distribution in Sprague-Dawley rat brain; format: ADME, tissue-based; conditions: in vivo
[2] = molecular target: T1, Organic anion transporter 3 (Homo sapiens, UniProt Q8TCC7); assay: Inhibition of human OAT3 assessed as reduction in intracellular probe substrate accumulation upto 100 uM by microplate scintillation counter analysis relative to control; format: cell-based
T1 sequence (Q8TCC7 whole entry): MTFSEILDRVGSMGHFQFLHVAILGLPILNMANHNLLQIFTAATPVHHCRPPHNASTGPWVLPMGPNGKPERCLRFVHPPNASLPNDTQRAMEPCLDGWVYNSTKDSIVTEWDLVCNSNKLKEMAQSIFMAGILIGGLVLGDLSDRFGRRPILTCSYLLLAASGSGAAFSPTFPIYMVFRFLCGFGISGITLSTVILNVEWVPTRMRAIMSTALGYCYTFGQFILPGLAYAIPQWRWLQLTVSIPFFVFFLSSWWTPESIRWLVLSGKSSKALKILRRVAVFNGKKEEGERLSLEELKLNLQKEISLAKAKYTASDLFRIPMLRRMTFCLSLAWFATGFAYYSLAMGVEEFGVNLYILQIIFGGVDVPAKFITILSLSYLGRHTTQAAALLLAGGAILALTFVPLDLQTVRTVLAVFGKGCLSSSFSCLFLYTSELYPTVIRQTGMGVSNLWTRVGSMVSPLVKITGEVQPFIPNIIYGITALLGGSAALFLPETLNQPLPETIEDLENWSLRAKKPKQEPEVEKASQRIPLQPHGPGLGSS
Summary of the method: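 Cellular uptake-inhibition assays used Chinese hamster ovary, HEK293 or MDCKII cells stably expressing the respective human SLC transporter, run alongside the corresponding control cells. Inhibitor was tested at concentrations up to 100 μM.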

[3] = molecular target: T2, Cytochrome P450 2B6 (Homo sapiens, UniProt P20813); assay: Drug metabolism assessed as human CYP2B6-mediated metabolism; format: ADME; conditions: recombinant enzyme
T2 sequence (P20813 whole entry): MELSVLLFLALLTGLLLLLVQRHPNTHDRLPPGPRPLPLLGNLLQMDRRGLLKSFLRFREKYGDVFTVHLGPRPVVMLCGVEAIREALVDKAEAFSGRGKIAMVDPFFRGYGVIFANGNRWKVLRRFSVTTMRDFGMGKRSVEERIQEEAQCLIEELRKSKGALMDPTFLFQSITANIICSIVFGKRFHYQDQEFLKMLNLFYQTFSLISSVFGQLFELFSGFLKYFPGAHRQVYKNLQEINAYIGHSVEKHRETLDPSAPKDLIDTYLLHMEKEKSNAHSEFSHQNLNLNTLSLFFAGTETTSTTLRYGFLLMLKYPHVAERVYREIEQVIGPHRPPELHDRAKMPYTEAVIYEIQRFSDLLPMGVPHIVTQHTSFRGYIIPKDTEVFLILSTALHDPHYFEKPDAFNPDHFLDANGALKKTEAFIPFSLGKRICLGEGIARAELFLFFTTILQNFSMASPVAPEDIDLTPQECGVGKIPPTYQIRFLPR

[4] = Toxicity in Beagle dog at 200 mg/kg, po administered as repeated dose and measured upto 13 weeks; format: organism-based, Canis lupus familiaris; conditions: in vivo, 2184 h
[5] = Tmax in Beagle dog at 10 mg/kg, po measured upto 48 hrs by LC-MS/MS analysis; conditions: in vivo
[6] = AUClast in Beagle dog at 3 mg/kg, iv measured upto 48 hrs by LC-MS/MS analysis; format: ADME, organism-based, Canis lupus familiaris; design: route intravenous, dose 3 mg/kg, time <=48; conditions: in vivo
Summary of the method: (§1)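 Single dose in male Sprague-Dawley rats and male Beagle dogs (n = 3 per species), given 3 mg/kg IV or 10 mg/kg PO. Plasma was sampled to derive Cmax, Tmax, T1/2 and AUClast by each route. Oral bioavailability (F) was calculated from the PO and IV AUClast.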

[7] = molecular target: ATP-binding cassette sub-family C member 2 (Homo sapiens, UniProt Q92887); assay: Inhibition of sulfasalazine-stimulated MRP2 ATPase activity (unknown origin) in presence of GSH
Sequence of ATP-binding cassette sub-family C member 2 (Q92887 whole entry): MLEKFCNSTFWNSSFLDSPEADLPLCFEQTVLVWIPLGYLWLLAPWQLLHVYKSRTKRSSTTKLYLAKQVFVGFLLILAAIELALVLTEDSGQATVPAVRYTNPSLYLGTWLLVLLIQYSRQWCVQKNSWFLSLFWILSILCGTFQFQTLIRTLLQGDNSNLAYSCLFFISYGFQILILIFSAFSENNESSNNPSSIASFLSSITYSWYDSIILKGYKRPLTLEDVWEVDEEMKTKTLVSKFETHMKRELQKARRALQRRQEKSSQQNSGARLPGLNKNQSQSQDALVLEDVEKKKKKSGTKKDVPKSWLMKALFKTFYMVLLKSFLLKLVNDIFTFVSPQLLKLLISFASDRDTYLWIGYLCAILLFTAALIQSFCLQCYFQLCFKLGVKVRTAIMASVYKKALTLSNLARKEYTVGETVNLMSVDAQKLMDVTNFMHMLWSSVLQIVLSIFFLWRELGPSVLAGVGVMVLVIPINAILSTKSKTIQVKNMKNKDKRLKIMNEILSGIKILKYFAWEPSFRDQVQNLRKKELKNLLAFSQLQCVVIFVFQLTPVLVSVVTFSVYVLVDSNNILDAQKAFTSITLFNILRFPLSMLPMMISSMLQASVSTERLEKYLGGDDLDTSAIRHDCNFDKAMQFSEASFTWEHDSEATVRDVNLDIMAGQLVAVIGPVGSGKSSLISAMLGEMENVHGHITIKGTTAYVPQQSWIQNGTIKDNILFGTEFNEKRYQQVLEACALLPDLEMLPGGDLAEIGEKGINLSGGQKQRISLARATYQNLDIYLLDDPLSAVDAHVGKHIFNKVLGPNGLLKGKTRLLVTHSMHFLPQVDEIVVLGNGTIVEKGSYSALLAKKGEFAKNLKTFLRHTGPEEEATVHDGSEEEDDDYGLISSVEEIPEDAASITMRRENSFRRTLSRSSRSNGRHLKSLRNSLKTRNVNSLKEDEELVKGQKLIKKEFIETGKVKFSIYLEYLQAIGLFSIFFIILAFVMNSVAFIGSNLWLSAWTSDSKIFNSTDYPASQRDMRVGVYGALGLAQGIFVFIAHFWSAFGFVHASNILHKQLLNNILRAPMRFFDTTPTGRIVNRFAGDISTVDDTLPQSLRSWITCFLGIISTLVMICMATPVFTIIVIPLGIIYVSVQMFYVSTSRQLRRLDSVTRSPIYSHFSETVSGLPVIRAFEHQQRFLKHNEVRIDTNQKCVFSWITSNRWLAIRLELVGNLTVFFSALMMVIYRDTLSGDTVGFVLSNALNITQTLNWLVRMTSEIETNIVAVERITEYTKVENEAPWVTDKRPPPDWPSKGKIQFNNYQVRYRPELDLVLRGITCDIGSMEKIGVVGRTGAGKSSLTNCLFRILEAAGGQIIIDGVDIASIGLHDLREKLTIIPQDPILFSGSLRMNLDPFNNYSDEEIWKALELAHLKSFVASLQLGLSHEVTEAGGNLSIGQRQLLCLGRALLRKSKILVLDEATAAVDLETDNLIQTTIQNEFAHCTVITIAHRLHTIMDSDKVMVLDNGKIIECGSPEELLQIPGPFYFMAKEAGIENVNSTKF

[8] = AUClast in Sprague-Dawley rat at 10 mg/kg, po measured upto 48 hrs by LC-MS/MS analysis; format: ADME, organism-based; design: route oral, dose 10 mg/kg, time <=48; conditions: in vivo; summary of the method: as §1
[9] = Oral bioavailability in Sprague-Dawley rat at 10 mg/kg measured upto 48 hrs by LC-MS/MS analysis; format: ADME, organism-based; conditions: in vivo
Summary of the method: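 Plasma pharmacokinetics in male Sprague-Dawley rats and male Beagle dogs (n = 3 per species), each given a single dose by IV at 3 mg/kg and by PO at 10 mg/kg. Cmax, Tmax, T1/2 and AUClast were derived for each route. F (%) was calculated from the PO and IV AUClast.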

[10] = test system: MDA-MB-231; assay: Antitumor activity against human MDA-MB-231 cells xenografted in athymic nude mouse assessed as reduction in median number of days for tumor to reach two tumor mass doubling at 20 mg/kg, po administered every other day for 4 doses in presence of 8 mg/kg encequidar and monitored for 70 to 82 days (reference value: 13.1 day); format: functional; conditions: time 70-82 day
[11] = Toxicity in athymic nude mouse xenografted with human NCI-H460 cells assessed as mortality at 30 to 50 mg/kg, po administered every other day for 4 doses in presence of 12 to 20 mg/kg encequidar and monitored for 48 days; format: organism-based; conditions: in vivo, 1152 h, dose 30-50 mg/kg, time 48 day
[12] = Drug metabolism in dog plasma assessed as metabolic ratio of 6alpha-hydroxypaclitaxel at 6 mg/kg, po in presence of 3 mg/kg encequidar; format: ADME, organism-based, Canis lupus familiaris; conditions: in vivo
[13] = Toxicity in athymic nude mouse xenografted with human MDA-MB-231 cells assessed as reduction in body weight at 40 mg/kg, po administered every other day for 4 doses in presence of 16 mg/kg encequidar and monitored for 70 to 82 days; format: organism-based; design: scale not given: the % may be the effect or the level left; conditions: in vivo, time 70-82 day
Summary of the method: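 Female athymic NCr-nu mice (n = 10/group) bearing subcutaneous MDA-MB-231 xenografts were treated from day 8. […] Individual body weights were monitored for 82 days after implantation.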

[14] = Cmax in Sprague-Dawley rat at 20 mg/kg, po measured upto 24 hrs by LC-MS/MS analysis; format: ADME, organism-based; design: route oral, dose 20 mg/kg, time <=24; conditions: in vivo
[15] = Toxicity in athymic nude mouse xenografted with human NCI-H460 cells assessed as reduction in body weight at 18 to 24 mg/kg, iv administered every other day for 4 doses monitored for 48 days; format: organism-based; conditions: in vivo, 1152 h, dose 18-24 mg/kg, time 48 day
Summary of the method: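 Female athymic NCr-nu mice carried subcutaneous NCI-H460 human lung tumor xenografts. Paclitaxel was given IV at 18 or 24 mg/kg every other day for four doses. Animals were followed for 48 days after tumor implantation, with individual body weights and mortality recorded alongside tumor weights.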

[16] = Drug excretion in dog bile at 6 mg/kg, po in presence of 3 mg/kg encequidar; format: ADME, organism-based, Canis lupus familiaris; conditions: in vivo
[17] = Drug distribution in BALB/c mouse kidney at 20 mg/kg, po measured upto 24 hrs in presence of 10 mg/kg encequidar by LC-MS/MS analysis; format: ADME, organism-based; conditions: in vivo
[18] = test system: MDA-MB-231; assay: Antitumor activity against human MDA-MB-231 cells xenografted in athymic nude mouse assessed as reduction in tumor growth at 30 mg/kg, po administered every other day for 4 doses in presence 12 mg/kg encequidar and monitored for 70 to 82 days; format: functional, organism-based; conditions: time 70-82 day
[19] = Drug absorption in fed Sprague-Dawley rat at 20 mg/kg, po measured upto 24 hrs in presence of 10 mg/kg encequidar by LC-MS/MS analysis; format: ADME, organism-based; conditions: in vivo
[20] = test system: SK-OV-3; assay: Antitumor activity against human SK-OV-3 cells xenografted in athymic nude mouse assessed as tumor growth inhibition in presence of encequidar; format: functional

| Drug uptake [1] | inhibition (INH) [2] [%] | Drug metabolism [3] | Tmax [5] [h] | AUC(0-t) at 48 h [6] [ng·h/mL] | IC50 [7] [µM] | AUC(0-t) at 48 h [8] [ng·h/mL] | bioavailability [9] [%] | SMILES | Activity [4] | Time [10] [days] | Activity [11] | Ratio [12] | Activity [13] [%] | Cmax [14] [ng/mL] | Activity [15] | Drug excretion [16] | Drug uptake [17] | Activity [18] | Drug absorption [19] | Activity [20] |
| --- | --- | --- | --- | --- | --- | --- | --- | --- | --- | --- | --- | --- | --- | --- | --- | --- | --- | --- | --- | --- |
| Not Active | < 50 | Metabolite_Notdetected | 13.3 | 1920 | > 100 | 129 | 6.25 | COc1cc2c(cc1OC)CN(CCc1ccc(-n3nnc(-c4cc(OC)c(OC)cc4NC(=O)c4cc(=O)c5ccccc5o4)n3)cc1)CC2 | Non-Toxic | – | – | – | – | – | – | – | – | – | – | – |
| – | – | – | – | – | – | – | – | CC(=O)O[C@H]1C(=O)[C@@]2(C)[C@H]([C@H](OC(=O)c3ccccc3)[C@]3(O)C[C@H](OC(=O)[C@H](O)[C@@H](NC(=O)c4ccccc4)c4ccccc4)C(C)=C1C3(C)C)[C@]1(OC(C)=O)CO[C@@H]1C[C@@H]2O [PACLITAXEL] | – | 15.1 | Non-Toxic | 0.76 | 5 | 127 | Toxic | Metabolite_Detected | Active | Active | Not Active | Active |
